As a reminder, the IC50 is the concentration needed to halve the response being measured. A high value points to a need for much substance.

One assay deals with T1, Endothelin-1 receptor (Sus scrofa) (UniProt Q29010).
T1 sequence (whole entry): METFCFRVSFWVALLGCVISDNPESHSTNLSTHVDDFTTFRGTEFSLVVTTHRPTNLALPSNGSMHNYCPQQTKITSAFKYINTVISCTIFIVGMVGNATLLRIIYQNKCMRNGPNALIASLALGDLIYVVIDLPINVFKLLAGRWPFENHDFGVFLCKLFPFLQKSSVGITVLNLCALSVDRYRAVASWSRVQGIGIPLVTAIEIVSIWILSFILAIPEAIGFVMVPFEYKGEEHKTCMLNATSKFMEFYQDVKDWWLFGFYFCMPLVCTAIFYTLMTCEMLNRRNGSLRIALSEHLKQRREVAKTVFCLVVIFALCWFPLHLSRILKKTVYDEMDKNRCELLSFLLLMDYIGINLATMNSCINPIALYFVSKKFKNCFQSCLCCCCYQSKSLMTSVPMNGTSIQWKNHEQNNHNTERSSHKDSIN
Kind of assay: Endothelin A receptor agonist activity as maximum vasoconstriction in porcine coronary artery. The assay is classed as functional, tissue-based. An outline of the steps: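 Porcine right coronary artery, endothelium-denuded helical strips in Krebs-Henseleit, 37 °C, isometric tension. Compound applied cumulatively, up to 1 μM. Maximal contraction expressed as % of 60 mM KCl-induced tension; n in parentheses.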
On to `CC[C@H](C)[C@H](NC(=O)[C@H](CC(C)(C)C)NC(=O)[C@@H](NC(=O)[C@H](CC(C)C)NC(=O)[C@H](Cc1c[nH]cn1)NC(=O)[C@@H]1CSSC[C@@H](N)C(=O)N[C@@H](CO)C(=O)N[C@@H]2CSSC[C@@H](NC(=O)[C@H](CCC(=O)O)NC(=O)[C@@H](CCCCN)NC(=O)[C@H](CC(=O)O)NC(=O)[C@@H](CCSC)NC(=O)[C@H](CC(C)C)NC(=O)[C@@H](CO)NC(=O)[C@H](CO)NC2=O)C(=O)N[C@@H](C(C)C)C(=O)N[C@H](Cc2ccc(O)cc2)C(=O)N[C@@H](Cc2ccccc2)C(=O)N1)[C@@H](C)O)C(=O)N[C@@H](Cc1c[nH]c2ccccc12)C(=O)O`, for which the Max vasoconstriction was found to be 0.
The compound `CCC[C@H](NC(=O)[C@@H](NC(=O)[C@H](CC(C)C)NC(=O)[C@H](Cc1c[nH]cn1)NC(=O)[C@@H]1CSSC[C@@H](N)C(=O)N[C@@H](CO)C(=O)N[C@@H]2CSSC[C@@H](NC(=O)[C@H](CCC(=O)O)NC(=O)[C@@H](CCCCN)NC(=O)[C@H](CC(=O)O)NC(=O)[C@@H](CCSC)NC(=O)[C@H](CC(C)C)NC(=O)[C@@H](CO)NC(=O)[C@H](CO)NC2=O)C(=O)N[C@@H](C(C)C)C(=O)N[C@H](Cc2ccc(O)cc2)C(=O)N[C@@H](Cc2ccccc2)C(=O)N1)[C@@H](C)O)C(=O)N[C@H](C(=O)N[C@@H](Cc1c[nH]c2ccccc12)C(=O)O)[C@@H](C)CC` displayed a Max vasoconstriction of 112.
On the same count and under the same terms, the same measure for `CC[C@H](C)[C@H](NC(=O)[C@H](CC(=O)O)NC(=O)[C@H](CC(C)C)NC(=O)[C@H](Cc1c[nH]cn1)NC(=O)[C@@H]1CSSC[C@@H](N)C(=O)N[C@H](CO)C(=O)N[C@H]2CSSC[C@@H](NC(=O)[C@H](CCC(=O)O)NC(=O)[C@H](CCCCN)NC(=O)[C@@H](CC(=O)O)NC(=O)[C@H](CCSC)NC(=O)[C@@H](CC(C)C)NC(=O)[C@H](CO)NC(=O)[C@@H](CO)NC2=O)C(=O)N[C@@H](C(C)C)C(=O)N[C@H](Cc2ccc(O)cc2)C(=O)N[C@@H](Cc2ccccc2)C(=O)N1)C(=O)N[C@H](C(=O)N[C@@H](Cc1c[nH]c2ccccc12)C(=O)O)[C@@H](C)CC`: 120.
Still for that read-out and setting: the same measure for `CC[C@H](C)[C@H](NC(=O)[C@@H](NC(=O)[C@H](CC(C)C)NC(=O)[C@H](Cc1c[nH]cn1)NC(=O)[C@@H]1CSSC[C@@H](N)C(=O)N[C@@H](CO)C(=O)N[C@@H]2CSSC[C@@H](NC(=O)[C@H](CCC(=O)O)NC(=O)[C@@H](CCCCN)NC(=O)[C@H](CC(=O)O)NC(=O)[C@@H](CCSC)NC(=O)[C@H](CC(C)C)NC(=O)[C@@H](CO)NC(=O)[C@H](CO)NC2=O)C(=O)N[C@@H](C(C)C)C(=O)N[C@H](Cc2ccc(O)cc2)C(=O)N[C@@H](Cc2ccccc2)C(=O)N1)[C@@H](C)O)C(=O)N[C@H](C(=O)N[C@@H](Cc1c[nH]c2ccccc12)C(=O)O)[C@@H](C)CC`: 76.

A further assay concerns the target T2, Endothelin-1 receptor (Sus scrofa, UniProt Q29010).
T2 sequence (Q29010 whole entry): T1 sequence (whole entry)
Kind of assay: Tested for the competitive binding versus [125I]- ET-1 determined in porcine cardiac ventricular membrane for Endothelin A receptor. An outline of the steps:
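Membranes (porcine cardiac ventricle at 12 μg/mL for ETA; bovine cerebrum at 150 μg/mL for ETB) in pH 7.2 Tris/EGTA/Mg acetate/0.1% BSA buffer with protease inhibitors. Incubated with 100 pM [125I]ET-1 and varied compound for 1 h at 25 °C, then filtered and counted by gamma counter. IC50 given as mean ± SEM of ≥3 determinations.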
As to `CC[C@H](C)[C@H](NC(=O)[C@@H](NC(=O)[C@@H](NC(=O)[C@H](CC(C)C)NC(=O)[C@H](Cc1c[nH]cn1)NC(=O)[C@@H]1CSSC[C@H](N)C(=O)N[C@@H](CO)C(=O)N[C@H]2CSSC[C@H](NC(=O)[C@H](CCC(=O)O)NC(=O)[C@H](CCCCN)NC(=O)[C@H](CC(=O)O)NC(=O)[C@H](CCSC)NC(=O)[C@H](CC(C)C)NC(=O)[C@H](CO)NC(=O)[C@H](CO)NC2=O)C(=O)N[C@@H](C(C)C)C(=O)N[C@@H](Cc2ccc(O)cc2)C(=O)N[C@@H](Cc2ccccc2)C(=O)N1)[C@@H](C)O)C(C)C)C(=O)N[C@@H](Cc1c[nH]c2ccccc12)C(=O)O`, the IC50 was 0.18 nM.
`CCC[C@H](NC(=O)[C@@H](NC(=O)[C@H](CC(C)C)NC(=O)[C@H](Cc1cnc[nH]1)NC(=O)[C@@H]1CSSC[C@H](N)C(=O)N[C@@H](CO)C(=O)N[C@H]2CSSC[C@H](NC(=O)[C@H](CCC(=O)O)NC(=O)[C@H](CCCCN)NC(=O)[C@H](CC(=O)O)NC(=O)[C@H](CCSC)NC(=O)[C@H](CC(C)C)NC(=O)[C@H](CO)NC(=O)[C@H](CO)NC2=O)C(=O)N[C@@H](C(C)C)C(=O)N[C@@H](Cc2ccc(O)cc2)C(=O)N[C@@H](Cc2ccccc2)C(=O)N1)[C@@H](C)O)C(=O)N[C@H](C(=O)N[C@@H](Cc1c[nH]c2ccccc12)C(=O)O)[C@@H](C)CC` registered an IC50 of 0.2 nM.

The values are drawn from ChEMBL document CHEMBL1126560, “Endothelin-1 analogues substituted at both position 18 and 19: highly potent endothelin antagonists with no selectivity for either receptor subtype ETA or ETB” (J Med Chem, 1993).
